The values below come from the array DNA melting data of Ke et al. (doi:10.1101/2024.01.08.574731).

Data set [1] in a line: folding enthalpy; higher = less favourable; fluorescence melt of hairpins on a sequencing array, two-state fit. The conditions noted are these: sodium 0.088 M. The essentials:
(§1)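 In 50 mM Na-HEPES pH 8.0 containing 25 mM NaCl, hairpins from the library on a sequenced MiSeq flow cell were imaged for Cy3 fluorescence at 2.5 °C steps up to 60 °C, with Cy3 and quencher oligos annealed. After normalisation to pre-quench Cy3 and to control constructs, two-state fits with bootstrapping gave melting temperature and folding enthalpy. Four replicates were combined by inverse-variance weighting, and fitted temperatures were shifted up by 9.35 °C to match UV melts.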

The nature of data set [2]: melting temperature; fluorescence melt of hairpins on a sequencing array, two-state fit, raised by 9.35 °C to match UV melts. The conditions noted are these: sodium 0.088 M. A digest of the protocol: as §1

For the sequence GATCACTGCAGTGATC ((((((....)))))), in data set [1], the folding enthalpy is -44.7 kcal/mol. The Tm in data set [2] came out at 61.7 °C.

With GATCACTTACGTGATC ((((((....)))))), in data set [1], the folding enthalpy was -38.1 kcal/mol. The Tm in data set [2] amounted to 57.4 °C.

Take GATCACTTCGGTGATC ((((((....)))))): the folding enthalpy in data set [1] was -40 kcal/mol. The Tm in data set [2] was 57.4 °C.

In the case of GATCACTTGTGTGATC ((((((....)))))), the folding enthalpy in data set [1] was -40.4 kcal/mol. The Tm in data set [2] is 56.1 °C.

Take GATCACTTTGGTGATC ((((((....)))))): the folding enthalpy in data set [1] was -42.3 kcal/mol. Further, the Tm in data set [2] was found to be 57.8 °C.

As for GATCAGAAATCTGATC ((((((....)))))), in data set [1], the folding enthalpy was -35.2 kcal/mol. Moreover, the Tm in data set [2] was 46 °C.

On to GATCAGAAGACTGATC ((((((....)))))), for which the folding enthalpy in data set [1] was -29.1 kcal/mol. The Tm in data set [2] came to 44.9 °C.

Consider GATCAGAAGCTGATC ((((((...)))))), for which the folding enthalpy in data set [1] was -33 kcal/mol. The Tm in data set [2] was 48 °C.

Take GATCAGACCACTGATC ((((((....)))))): the folding enthalpy in data set [1] is -37.1 kcal/mol. Further, the Tm in data set [2] was 49.4 °C.

As for GATCAGACGCCTGATC ((((((....)))))), the folding enthalpy in data set [1] was -40.1 kcal/mol. Besides, in data set [2], the Tm is 50 °C.

As for GATCAGACGCTGATC ((((((...)))))), in data set [1], the folding enthalpy is -34.2 kcal/mol. For the same sequence, the Tm in data set [2] came out at 47.7 °C.

Consider GATCAGACTCCTGATC ((((((....)))))), for which, in data set [1], the folding enthalpy was -36.1 kcal/mol. The Tm in data set [2] came out at 47.5 °C.

Take GATCAGACTTCTGATC ((((((....)))))): the folding enthalpy in data set [1] is -36.3 kcal/mol. Also, in data set [2], the Tm was 50.3 °C.

For GATCAGAGAACTGATC ((((((....)))))), in data set [1], the folding enthalpy was -30.5 kcal/mol. The Tm in data set [2] came out at 44.5 °C.

GATCAGAGACCTGATC ((((((....)))))): the folding enthalpy in data set [1] was -34.6 kcal/mol. Moreover, the Tm in data set [2] was 45.6 °C.

Turning to GATCAGATACTGATC ((((((...)))))), in data set [1], the folding enthalpy was -34.2 kcal/mol. Besides, the Tm in data set [2] was 50.6 °C.

GATCAGATAGCTGATC ((((((....)))))): in data set [1], the folding enthalpy was -38 kcal/mol. The Tm in data set [2] came out at 46.8 °C.

Regarding GATCAGATCCCTGATC ((((((....)))))), the folding enthalpy in data set [1] is -31.8 kcal/mol. For the same sequence, in data set [2], the Tm was determined as 48.3 °C.

Take GATCAGATGCCTGATC ((((((....)))))): the folding enthalpy in data set [1] was -23.8 kcal/mol. Moreover, the Tm in data set [2] was determined as 48.4 °C.

As to GATCAGATGGCTGATC ((((((....)))))), the folding enthalpy in data set [1] is -30.4 kcal/mol. Also, the Tm in data set [2] came to 49.3 °C.

Take GATCAGCAGGCTGATC ((((((....)))))): in data set [1], the folding enthalpy is -42.1 kcal/mol. Also, the Tm in data set [2] worked out at 59.2 °C.

Regarding GATCAGCCAGCTGATC ((((((....)))))), the folding enthalpy in data set [1] was -40.1 kcal/mol. The Tm in data set [2] is 56.5 °C.

GATCAGCCGACTGATC ((((((....)))))): the folding enthalpy in data set [1] is -35.5 kcal/mol. For the same sequence, in data set [2], the Tm amounted to 49.6 °C.

As for GATCAGCGAAAGCTATC (((.(((....)))))), the folding enthalpy in data set [1] was -12 kcal/mol. Moreover, in data set [2], the Tm came to 32.6 °C.

In the case of GATCAGCGATCTGATC ((((((....)))))), in data set [1], the folding enthalpy was -19.5 kcal/mol. In addition, the Tm in data set [2] is 50 °C.

For the sequence GATCAGCGCCTGATC ((((((...)))))), the folding enthalpy in data set [1] was -38.9 kcal/mol. Besides, in data set [2], the Tm is 48.7 °C.

Regarding GATCAGCGCGCTGATC ((((((....)))))), the folding enthalpy in data set [1] is -43 kcal/mol. Besides, in data set [2], the Tm amounted to 67.4 °C.

GATCAGCGTACTGATC ((((((....)))))): in data set [1], the folding enthalpy is -30.2 kcal/mol. In data set [2], the Tm is 51.6 °C.

Consider GATCAGCTTTCTGATC ((((((....)))))), for which the folding enthalpy in data set [1] is -35 kcal/mol. The Tm in data set [2] came to 50.5 °C.

In the case of GATCAGGAACCTGATC ((((((....)))))), the folding enthalpy in data set [1] is -35 kcal/mol. The Tm in data set [2] was determined as 54.5 °C.

Take GATCAGGAGCCTGATC ((((((....)))))): in data set [1], the folding enthalpy is -31.6 kcal/mol. Also, in data set [2], the Tm was determined as 49.9 °C.

Regarding GATCAGGAGGCTGATC ((((((....)))))), the folding enthalpy in data set [1] was -37.2 kcal/mol. In addition, in data set [2], the Tm is 48.2 °C.

As for GATCAGGATACTGATC ((((((....)))))), the folding enthalpy in data set [1] is -33.8 kcal/mol. The Tm in data set [2] was found to be 56 °C.

With GATCAGGCATCTGATC ((((((....)))))), in data set [1], the folding enthalpy is -45.1 kcal/mol. Besides, the Tm in data set [2] stood at 55.6 °C.

Regarding GATCAGGCGGCTGATC ((((((....)))))), the folding enthalpy in data set [1] is -47.8 kcal/mol. Further, in data set [2], the Tm was determined as 53.2 °C.

In the case of GATCAGGGATCTGATC ((((((....)))))), the folding enthalpy in data set [1] is -29.1 kcal/mol. Also, in data set [2], the Tm turned out to be 57.1 °C.

With GATCAGGGCACTGATC ((((((....)))))), the folding enthalpy in data set [1] was -37.2 kcal/mol. In data set [2], the Tm is 59.8 °C.

For the sequence GATCAGGGCCTGATC ((((((...)))))), the folding enthalpy in data set [1] is -68.2 kcal/mol. In data set [2], the Tm is 53 °C.
